Measured values from different studies.
Lines come from different studies, so protocols differ.

COc1ccc2c(=O)n(C)c(-c3ccccc3)nc2c1
clearance (male Sprague-Dawley rat, plasma; intravenous, 2 mg/kg): 39 mL/min/kg

Oc1c(-n2ccnn2)cnn1-c1cc(N2CCOCC2)ncn1
clearance (male rat, blood; intravenous, 5 mg/kg): 18.3 mL/min/kg

Cc1c(-c2ccccc2)cccc1N1C(=O)c2cc(CN[C@H](C(=O)O)C(C)O)c(OCc3cccc(C#N)c3)cc2C1=O (stereo partly shown)
clearance (Sprague-Dawley rat, plasma; intravenous, 5 mg/kg): 5.66 mL/min/kg

O=C(c1cc(Cc2n[nH]c(=O)c3ccccc23)ccc1F)N1CCN(C(=O)C2CC2)CC1
clearance (female Sprague-Dawley rat, plasma; intravenous): 2.22 mL/min

CNC(=O)c1c(C)oc2cc(Oc3ncnc4cc(OC)c(OC)cc34)ccc12
CL/F (Sprague-Dawley rat, plasma; oral, 1 mg/kg, single dose): 3.5 mL/min/kg

COCCOC(=O)C1=C(C)NC(C)=C(C(=O)OC(C)C)C1c1cccc([N+](=O)[O-])c1 (stereo not shown)
CL/F (male Sprague-Dawley rat, plasma; oral, 12 mg/kg): 0.0943 mL/min/kg

COc1ccc2c(Cc3ccccc3F)c3n(c(=O)c2c1OC)CCc1cc2c(cc1-3)OCO2
clearance (rat, plasma; intravenous, 5 mg/kg): 3.67 mL/min/kg

Oc1c(Br)cc(Cl)c2cccnc12
clearance (Sprague-Dawley rat, plasma; intravenous, 2 mg/kg): 27.8 mL/min/kg

Oc1cc(O)cc(-c2cc3ccc(O)cc3o2)c1
clearance (male rat, plasma; intravenous, 5 mg/kg): 89.5 mL/min/kg

CCOC(=O)[C@@]12C[C@@H]1[C@@H](n1ccc3c(NC)nc(C#Cc4ccc(Cl)s4)nc31)[C@H](O)[C@@H]2O
clearance (male Sprague-Dawley rat, plasma; intravenous, 0.5 mg/kg): 302 mL/min/kg

CNCc1cc(-c2ccccc2F)n(S(=O)(=O)c2cccnc2)c1
CL/F (Sprague-Dawley rat, plasma; oral, 10 mg/kg): 293 mL/min/kg

CCCC[C@@H]1NC(=O)[C@H](Cc2ccc(O)cc2)NC(=O)[C@@H]2CCCN2C(=O)[C@H](CC(=O)O)NC(=O)[C@H](C)NC(=O)[C@H](Cc2ccccc2)NC(=O)[C@@H]2CSCCC(=O)N3CN(CN(C3)C(=O)CCSC[C@@H](C(=O)N[C@@H](C)C(N)=O)NC1=O)C(=O)CCSC[C@H](NC(C)=O)C(=O)N[C@@H](CC(C)(C)C)C(=O)N1CCC[C@H]1C(=O)N[C@@H](CCC(=O)O)C(=O)N[C@H](CCCCNC(=O)CCc1cn(CCOCCOCCOCCOCCOCCOCCOCCOCCOCCOCCNC(=O)CCOCCN(CCOCCC(=O)NCCOCCOCCOCCOCCOCCOCCOCCOCCOCCOCCn3cc(CCC(=O)NCCCC[C@H]4NC(=O)[C@H](CCC(=O)O)NC(=O)[C@@H]5CCCN5C(=O)[C@H](CC(C)(C)C)NC(=O)[C@@H](NC(C)=O)CSCCC(=O)N5CN6CN(C5)C(=O)CCSC[C@H](NC(=O)[C@H](Cc5ccc(O)cc5)NC(=O)[C@@H]5CCCN5C4=O)C(=O)N[C@@H](Cc4ccccc4)C(=O)N[C@@H](C)C(=O)N[C@@H](CC(=O)O)C(=O)N4CCC[C@H]4C(=O)N[C@@H](Cc4ccc(O)cc4)C(=O)N[C@@H](CCCC)C(=O)N[C@H](C(=O)N[C@@H](C)C(N)=O)CSCCC6=O)nn3)CCOCCC(=O)NCCOCCOCCOCCOCCOCCOCCOCCOCCOCCOCCn3cc(CCC(=O)N[C@H]4CSCCC(=O)N5CN6CN(C5)C(=O)CCSC[C@H](NC(=O)[C@@H](CC(=O)O)NC(=O)[C@H](Cc5cccc7ccccc57)NC(=O)[C@@H]5CCCN5C4=O)C(=O)N[C@@H](CCSC)C(=O)N[C@@H](CCCCNC(=N)N)C(=O)N[C@@H](CC(=O)O)C(=O)N[C@@H](Cc4c[nH]c5ccccc45)C(=O)N[C@@H](CO)C(=O)N[C@@H]([C@@H](C)O)C(=O)N4CCC[C@H]4C(=O)N4C[C@H](O)C[C@H]4C(=O)N[C@@H](Cc4c[nH]c5ccccc45)C(=O)N[C@H](C(N)=O)CSCCC6=O)nn3)nn1)C(=O)N1CCC[C@H]1C(=O)N[C@@H](Cc1ccc(O)cc1)C(=O)N2
clearance (rat, plasma; intravenous, 2 mg/kg): 12 mL/min/kg

Cl.Clc1ccc2c(c1)nc(N1CCNCC1)n2Cc1ccccc1
clearance (rat, plasma; intravenous, 1 mg/kg): 144 mL/min/kg
